In ChEMBL document CHEMBL4433203, “Design, synthesis, and evaluation of isoflavone analogs as multifunctional agents for the treatment of Alzheimer's disease” (Eur J Med Chem, 2019):
The source made the active and inactive calls. The calls are words filed in the database; no cut-off is given here.

Columns and labels:
[1] = AUC (0 to t) in ICR mouse at 30 mg/kg, po measured upto 48 hrs by LCMS/MS method; assay type: ADME, organism-based; design: time < 48 hr, dose 30 mg/kg, route oral; settings: in vivo
[2] = Antioxidant activity assessed as AAPH radical scavenging activity preincubated for 15 mins with fluorescein before AAPH addition and recorded every 2 mins for 160 mins by ORAC-FL assay; assay type: functional
Outline: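 ORAC-FL assay in 75 mM PBS, pH 7.4. Compound was preincubated with fluorescein (20 nM final) for 15 min at 37 °C, then AAPH (18 mM final) was added. Fluorescence (ex 460/em 520 nm) was read every 2 min for 160 min. Net area under the decay curve, blank-normalized, is expressed as µM Trolox equivalents per µM compound. Duplicates, ≥3 independent assays.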

[3] = tested on: Mus musculus; assay: Effect on error times in ICR mouse model of scopolamine-induced cognitive deficit during training stage at 10 to 30 mg/kg, po treated for 1 hr followed by scopolamine challenge for 30 mins by step-down passive avoidance test; assay type: ADME, organism-based; settings: in vivo
Outline: (§1)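 ICR mice, six weeks old, 18-22 g, either sex, n = 15/group. […] Step-down test used foot shock of 20 V, 0.5 mA, 2 s, with a training trial and a test 24 h later. Read-outs were latency to first step-down and number of shocks in 5 min. Mean ± SEM.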

[4] = tested on: Mus musculus; assay: Antialzheimer activity in ICR mouse model of scopolamine-induced cognitive deficit assessed as prolongation of scopolamine-induced latency at 10 to 30 mg/kg, po treated for 1 hr followed by scopolamine challenge for 30 mins by step-down passive avoidance test; assay type: functional, organism-based; outline: as §1
[5] = tested on: BV-2; assay: Cytotoxicity activity in mouse BV2 cells assessed as reduction in cell viability up to 100 uM measured after 72 hrs incubation by MTT assay; assay type: cell-based; settings: bv-2, 72 h
[6] = tested on: SH-SY5Y; assay: Neuroprotective activity against copper-induced cytotoxicity in human SH-SY5Y cells expressing APP Swedish mutant assessed as increase in cell viability at 10 uM pre-incubated for 2 hrs followed by copper addition and measured after 24 hrs by MTT assay; assay type: functional, cell-based
[7] = target: Histamine H3 receptor (Homo sapiens, UniProt Q9Y5N1); assay: Inhibition of human H3R expressed in methylhistamine-induced human H3-bla U2OS cells incubated for 30 mins by beta-lactamase complementation technology; assay type: cell-based; settings: read-out: IC50
Outline: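 H3-bla U2OS cells co-express human H3R-Gal4-VP16 (TEV site) and β-arrestin/TEV protease with a UAS-β-lactamase reporter. IC50 came from log concentration-inhibition curves. Triplicates, three independent experiments.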

[8] = target: T1, Acetylcholinesterase (Mus musculus, UniProt P21836); assay: Inhibition of mouse brain AChE using acetylthiocholine iodide as substrate measured after 30 mins by Ellman's method; settings: read-out: IC50
T1 sequence (P21836 whole entry): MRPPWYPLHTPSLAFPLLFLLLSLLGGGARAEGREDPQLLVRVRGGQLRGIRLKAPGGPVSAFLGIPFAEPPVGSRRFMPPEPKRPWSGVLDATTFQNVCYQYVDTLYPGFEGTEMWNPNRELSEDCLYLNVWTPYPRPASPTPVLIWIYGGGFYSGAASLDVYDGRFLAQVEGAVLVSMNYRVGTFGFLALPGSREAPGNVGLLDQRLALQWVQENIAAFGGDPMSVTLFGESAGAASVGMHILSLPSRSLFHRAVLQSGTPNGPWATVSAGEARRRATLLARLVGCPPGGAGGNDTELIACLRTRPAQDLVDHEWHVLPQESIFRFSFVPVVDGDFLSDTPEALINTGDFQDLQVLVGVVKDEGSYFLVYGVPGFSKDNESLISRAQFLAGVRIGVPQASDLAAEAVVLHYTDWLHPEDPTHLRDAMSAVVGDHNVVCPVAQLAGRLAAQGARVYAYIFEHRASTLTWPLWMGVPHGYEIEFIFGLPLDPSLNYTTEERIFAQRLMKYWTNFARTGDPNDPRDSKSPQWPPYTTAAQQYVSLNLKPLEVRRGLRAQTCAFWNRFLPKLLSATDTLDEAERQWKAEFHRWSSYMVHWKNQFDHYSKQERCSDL

[9] = tested on: Mus musculus; assay: Antialzheimer activity in ICR mouse model of scopolamine-induced cognitive deficit assessed as scopolamine-induced latency time at 10 to 30 mg/kg, po treated for 1 hr followed by scopolamine challenge for 30 mins by step-down passive avoidance test (reference value: 5 secs); assay type: functional; outline: as §1
[10] = Acute toxicity ICR mouse assessed as induction of abnormal behavior at 0 to 1000 mg/kg, po measured up to 14 days; assay type: organism-based; settings: in vivo, 336 h
Outline: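 Male ICR mice (22 days, 20–22 g), n = 5 per group, chow and water ad libitum, 12 h light/dark cycle. Single oral dose of 0, 100, 200, 500 or 1000 mg/kg in 0.5% CMC-Na. Observed continuously for the first 4 h, intermittently over the next 24 h, then occasionally to 14 days. Euthanized on day 14.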

[11] = Cmax in ICR mouse at 30 mg/kg, po measured upto 48 hrs by LCMS/MS method; assay type: ADME, organism-based; design: dose 30 mg/kg, route oral; settings: in vivo
[12] = tested on: BuChE; assay: Selectivity index, ratio of CC50 for human SH-SY5Y cells IC50 for mouse plasma BuChE; assay type: toxicity
Outline: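 SI is CC50 in SH-SY5Y divided by BuChE IC50. […] For IC50, mouse plasma BuChE was preincubated 30 min at 37 °C with DTNB and compound in 0.05 M PBS pH 8.0. Butyrylthiocholine iodide was added and A412 read; IC50 taken from log concentration–inhibition curves.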

Chain of Histamine H3 receptor (Q9Y5N1 whole entry, the tested form may be a part): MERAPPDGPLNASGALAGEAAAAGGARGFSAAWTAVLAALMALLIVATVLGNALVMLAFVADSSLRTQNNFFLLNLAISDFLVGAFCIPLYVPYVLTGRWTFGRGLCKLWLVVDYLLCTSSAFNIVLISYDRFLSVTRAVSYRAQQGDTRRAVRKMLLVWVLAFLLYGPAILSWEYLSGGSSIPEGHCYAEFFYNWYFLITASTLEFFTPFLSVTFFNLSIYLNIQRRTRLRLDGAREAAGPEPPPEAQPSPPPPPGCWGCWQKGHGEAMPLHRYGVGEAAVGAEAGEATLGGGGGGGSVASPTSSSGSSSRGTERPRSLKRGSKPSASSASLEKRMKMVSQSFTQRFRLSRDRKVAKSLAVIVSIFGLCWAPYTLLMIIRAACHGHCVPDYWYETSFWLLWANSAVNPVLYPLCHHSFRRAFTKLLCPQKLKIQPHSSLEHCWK

CCN(C)CCCCOc1ccc2c(=O)c(-c3ccc(OCCN4CCCCC4)cc3)coc2c1
AUC(0-t) at 48 h [1]: 325 ng·h/mL | Activity [2]: 0.01 equiv/µM | Activity [3]: Non-Toxic | Activity [4]: Dose-dependent effect | Activity [5]: Non-Toxic | Activity [6]: Active | IC50 [7]: 270 nM | IC50 [8]: 81 nM | Time [9]: 53 s | Activity [10]: Non-Toxic | Cmax [11]: 52 ng/mL | selectivity ratio [12]: > 34.6
